ChEMBL document CHEMBL2429834, “Potent histone deacetylase inhibitors derived from 4-(aminomethyl)-N-hydroxybenzamide with high selectivity for the HDAC6 isoform” (J Med Chem, 2013)

Tests used:
[1] = Selectivity ratio of IC50 for HDAC1/2 in human HeLa cell nuclear extract to IC50 for N-terminal GST-tagged recombinant HDAC6 (unknown origin); format: cell-based
How it was run: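 HDAC6 leg: 1 nM GST-HDAC6 with 8 μM Ac-Arg-Gly-Lys(Ac)-AMC. Nuclear-extract leg: 30 μg/mL HeLa nuclear extract (mainly HDAC1/2) with 20 μM of the same substrate in 50 mM Tris-Cl, 137 mM NaCl, 2.7 mM KCl, 1 mM MgCl2, pH 8.0.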

Histone deacetylase 4 = Histone deacetylase 4 (Homo sapiens, UniProt P56524); assay: Inhibition of N-terminal GST-tagged recombinant human HDAC4 (627 to 1085) expressed in baculovirus using acetyl-Lys(trifluoroacetyl)-AMC as substrate after 2 hrs by fluorescence plate reader analysis
[2] = target: T1, Protein deacetylase HDAC6 (Homo sapiens, UniProt Q9UBN7); assay: Inhibition of N-terminal GST-tagged recombinant HDAC6 (unknown origin) assessed as deacetylation of Ac-Arg-Gly-Lys (Ac) after 1 hr by fluorescence plate reader analysis in presence of trypsin
T1 sequence (Q9UBN7 whole entry): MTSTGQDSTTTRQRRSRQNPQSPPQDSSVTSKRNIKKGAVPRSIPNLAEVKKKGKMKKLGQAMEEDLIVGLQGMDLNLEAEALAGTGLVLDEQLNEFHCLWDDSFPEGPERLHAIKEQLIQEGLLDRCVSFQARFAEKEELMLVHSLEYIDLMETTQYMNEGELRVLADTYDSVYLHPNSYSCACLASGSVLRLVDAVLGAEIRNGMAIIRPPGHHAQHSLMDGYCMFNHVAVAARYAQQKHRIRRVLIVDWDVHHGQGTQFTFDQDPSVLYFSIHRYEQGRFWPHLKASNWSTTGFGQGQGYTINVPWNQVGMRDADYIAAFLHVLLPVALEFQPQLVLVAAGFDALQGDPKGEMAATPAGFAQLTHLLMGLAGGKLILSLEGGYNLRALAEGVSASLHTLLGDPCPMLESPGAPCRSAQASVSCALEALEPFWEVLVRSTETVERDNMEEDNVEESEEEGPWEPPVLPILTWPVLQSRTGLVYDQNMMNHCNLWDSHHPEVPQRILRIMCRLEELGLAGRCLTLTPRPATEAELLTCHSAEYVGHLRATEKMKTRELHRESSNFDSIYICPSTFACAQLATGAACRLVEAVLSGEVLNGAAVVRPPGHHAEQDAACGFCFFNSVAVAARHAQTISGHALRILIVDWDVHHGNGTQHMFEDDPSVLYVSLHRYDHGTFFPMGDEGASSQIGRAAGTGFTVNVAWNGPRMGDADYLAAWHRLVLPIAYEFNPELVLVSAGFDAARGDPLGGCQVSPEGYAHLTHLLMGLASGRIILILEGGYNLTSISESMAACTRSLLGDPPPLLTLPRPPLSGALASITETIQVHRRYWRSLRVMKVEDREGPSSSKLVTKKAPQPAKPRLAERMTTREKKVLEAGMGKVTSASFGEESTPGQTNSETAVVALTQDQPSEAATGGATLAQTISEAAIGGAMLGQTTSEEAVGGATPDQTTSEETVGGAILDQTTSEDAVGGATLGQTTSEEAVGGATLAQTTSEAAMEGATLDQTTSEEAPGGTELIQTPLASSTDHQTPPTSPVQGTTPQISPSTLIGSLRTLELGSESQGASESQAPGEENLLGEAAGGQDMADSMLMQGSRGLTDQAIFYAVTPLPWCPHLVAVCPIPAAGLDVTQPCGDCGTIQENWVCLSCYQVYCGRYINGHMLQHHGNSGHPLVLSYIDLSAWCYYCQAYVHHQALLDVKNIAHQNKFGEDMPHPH

[3] = target: T1, Protein deacetylase HDAC6; assay: Inhibition of HDAC6 in human HeLa cells using acetyl tubulin as substrate assessed as Ac-tubulin accumulation in cytosol after 6 hrs by immunofluorescence assay
Histone deacetylase 2 = Histone deacetylase 2 (Homo sapiens, UniProt Q92769); assay: Inhibition of full length C-terminal His6x-tagged recombinant human HDAC2 expressed in baculovirus using Arg-His-Lys-Lys (Ac) as substrate after 2 hrs by fluorescence plate reader analysis
[4] = target: T2, Polyamine deacetylase HDAC10 (Homo sapiens, UniProt Q969S8); assay: Inhibition of N-terminal GST-tagged recombinant human HDAC10 (1 to 481) expressed in baculovirus using Arg-His-Lys-Lys (Ac) as substrate after 1 hr by fluorescence plate reader analysis
T2 sequence (Q969S8 whole entry): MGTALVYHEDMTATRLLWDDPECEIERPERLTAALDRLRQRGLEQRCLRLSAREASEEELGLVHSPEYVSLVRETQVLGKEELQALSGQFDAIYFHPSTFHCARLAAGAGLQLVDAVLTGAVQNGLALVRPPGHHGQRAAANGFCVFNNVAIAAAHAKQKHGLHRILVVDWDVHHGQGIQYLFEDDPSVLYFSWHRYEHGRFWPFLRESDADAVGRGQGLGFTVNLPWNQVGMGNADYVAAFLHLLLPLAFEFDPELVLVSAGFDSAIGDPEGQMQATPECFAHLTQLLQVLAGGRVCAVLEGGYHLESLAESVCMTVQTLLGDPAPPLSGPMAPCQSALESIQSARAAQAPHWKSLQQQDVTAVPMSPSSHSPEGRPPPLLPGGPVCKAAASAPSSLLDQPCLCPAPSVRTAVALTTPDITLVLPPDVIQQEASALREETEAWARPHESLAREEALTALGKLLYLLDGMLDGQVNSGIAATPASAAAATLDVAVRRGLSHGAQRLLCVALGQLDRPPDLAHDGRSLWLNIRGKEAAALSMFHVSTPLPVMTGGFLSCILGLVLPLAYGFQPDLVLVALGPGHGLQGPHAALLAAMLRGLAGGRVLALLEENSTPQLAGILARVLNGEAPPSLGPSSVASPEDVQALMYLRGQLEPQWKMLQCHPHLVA

[5] = target: T3, Protein deacetylase HDAC6 (Homo sapiens) (UniProt Q9UBN7); assay: Inhibition of HDAC6 in human HeLa cells using acetyl tubulin as substrate assessed as Ac-Lys accumulation in nuclear histones at 20 uM after 24 hrs by immunofluorescence assay relative to control
T3 sequence (whole entry): T1 sequence (Q9UBN7 whole entry)

Histone deacetylase 3 = Histone deacetylase 3 (Homo sapiens, UniProt O15379); assay: Inhibition of full length C-terminal His6x-tagged recombinant human HDAC3 expressed in baculovirus using Arg-His-Lys-Lys (Ac) as substrate after 2 hrs by fluorescence plate reader analysis
Chain of Histone deacetylase 3 (O15379 whole entry): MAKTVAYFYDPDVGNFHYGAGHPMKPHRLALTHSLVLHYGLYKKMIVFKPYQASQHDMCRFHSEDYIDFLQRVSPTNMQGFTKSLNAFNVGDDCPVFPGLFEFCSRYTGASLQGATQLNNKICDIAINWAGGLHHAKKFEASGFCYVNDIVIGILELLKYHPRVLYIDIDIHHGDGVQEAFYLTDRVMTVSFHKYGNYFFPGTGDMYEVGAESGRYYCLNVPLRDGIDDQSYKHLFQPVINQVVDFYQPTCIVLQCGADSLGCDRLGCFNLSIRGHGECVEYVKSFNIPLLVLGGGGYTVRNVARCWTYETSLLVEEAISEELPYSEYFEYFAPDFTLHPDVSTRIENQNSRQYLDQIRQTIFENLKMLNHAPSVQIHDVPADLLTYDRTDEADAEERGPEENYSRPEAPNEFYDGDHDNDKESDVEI

Chain of Histone deacetylase 2 (Q92769 whole entry): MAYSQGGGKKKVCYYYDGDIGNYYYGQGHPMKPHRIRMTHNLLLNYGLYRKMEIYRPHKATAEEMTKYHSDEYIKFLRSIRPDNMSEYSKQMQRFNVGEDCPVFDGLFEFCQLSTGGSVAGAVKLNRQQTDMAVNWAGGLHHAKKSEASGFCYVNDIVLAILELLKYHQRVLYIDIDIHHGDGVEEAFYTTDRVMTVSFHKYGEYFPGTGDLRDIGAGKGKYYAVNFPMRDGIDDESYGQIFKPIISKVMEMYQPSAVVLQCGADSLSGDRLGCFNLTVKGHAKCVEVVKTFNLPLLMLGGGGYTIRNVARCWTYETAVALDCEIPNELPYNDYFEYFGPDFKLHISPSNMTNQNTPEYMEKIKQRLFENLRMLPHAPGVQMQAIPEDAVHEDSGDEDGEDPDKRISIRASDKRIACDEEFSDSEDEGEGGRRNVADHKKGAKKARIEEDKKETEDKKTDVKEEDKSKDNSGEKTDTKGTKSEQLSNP
Chain of Histone deacetylase 4 (P56524 whole entry): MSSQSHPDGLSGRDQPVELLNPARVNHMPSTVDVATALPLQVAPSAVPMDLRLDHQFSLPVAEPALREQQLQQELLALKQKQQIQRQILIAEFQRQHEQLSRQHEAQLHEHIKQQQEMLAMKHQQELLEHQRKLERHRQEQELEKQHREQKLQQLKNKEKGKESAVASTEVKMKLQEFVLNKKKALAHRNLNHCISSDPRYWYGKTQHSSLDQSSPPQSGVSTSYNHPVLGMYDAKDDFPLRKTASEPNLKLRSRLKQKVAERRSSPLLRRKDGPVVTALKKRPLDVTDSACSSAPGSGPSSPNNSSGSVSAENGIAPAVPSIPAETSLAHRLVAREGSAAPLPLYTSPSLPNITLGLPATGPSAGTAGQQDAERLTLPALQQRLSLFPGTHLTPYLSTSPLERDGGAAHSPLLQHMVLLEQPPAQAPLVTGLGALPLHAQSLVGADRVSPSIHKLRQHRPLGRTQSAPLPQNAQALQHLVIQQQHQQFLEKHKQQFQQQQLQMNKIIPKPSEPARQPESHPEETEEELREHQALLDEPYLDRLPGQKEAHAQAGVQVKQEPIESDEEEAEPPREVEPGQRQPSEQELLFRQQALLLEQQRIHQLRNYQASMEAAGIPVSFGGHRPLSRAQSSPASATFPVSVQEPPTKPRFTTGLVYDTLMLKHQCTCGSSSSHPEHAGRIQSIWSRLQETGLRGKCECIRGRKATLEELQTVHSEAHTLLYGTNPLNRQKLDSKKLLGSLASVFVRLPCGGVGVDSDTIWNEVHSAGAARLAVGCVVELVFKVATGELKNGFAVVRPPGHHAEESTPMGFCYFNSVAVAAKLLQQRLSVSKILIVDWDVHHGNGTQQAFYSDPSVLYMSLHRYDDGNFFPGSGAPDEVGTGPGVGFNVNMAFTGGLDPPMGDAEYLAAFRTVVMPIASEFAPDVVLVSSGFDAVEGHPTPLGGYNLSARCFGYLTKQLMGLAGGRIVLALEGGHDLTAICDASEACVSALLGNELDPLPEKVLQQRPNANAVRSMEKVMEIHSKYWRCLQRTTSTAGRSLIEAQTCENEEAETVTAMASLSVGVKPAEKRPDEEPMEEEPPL

| Structure (SMILES) | Ratio IC50 [1] | IC50 (Histone deacetylase 4) [µM] | IC50 [2] [µM] | IC50 [3] [µM] | IC50 (Histone deacetylase 2) [µM] | IC50 [4] [µM] | inhibition [5] [%] | IC50 (Histone deacetylase 3) [µM] |
| --- | --- | --- | --- | --- | --- | --- | --- | --- |
| Cn1cccc1C(=O)N1CCc2cc(C(=O)NO)ccc2C1 | 500 | > 50 | 0.036 | 0.21 | > 50 | > 50 | < 20 | 46 |
| Cn1cccc1C(=O)N1CCCc2cc(C(=O)NO)ccc2C1 | > 380 | > 50 | 0.26 | 1.48 | > 50 | > 50 | < 20 | > 50 |
| CC(C)(C)C(=O)N1Cc2ccc(C(=O)NO)cc2C1 | 340 | > 50 | 0.089 | 0.56 | > 50 | > 50 | < 20 | > 50 |
| CC(C)(C)C(=O)N1CCc2cc(C(=O)NO)ccc2C1 | 1500 | > 50 | 0.052 | 0.43 | > 50 | > 50 | < 20 | > 50 |
| Cn1cccc1C(=O)N1Cc2ccc(C(=O)NO)cc2C1 | 690 | > 50 | 0.04 | 0.34 | > 50 | > 50 | < 20 | > 50 |
| Cn1cccc1C(=O)NCc1ccc(C(=O)NO)cc1 | 115 | 15 | 0.019 | 0.46 | 16 | 3.7 | < 20 | 4.5 |
